The structures appear in SMILES notation. The source made the active and inactive calls. The calls are words filed in the database; no cut-off is given here. Where only a bound is given, the exact number is not on record here.

In data set [1] the test system is HEK293. In words: Induction of cell cycle arrest in human HEK293 cells assessed as accumulation at G2/M phase at 15 uM after 48 hrs by propidium iodide staining-based FACS analysis (reference value: 7.5 +/- 1.0%). It is filed as functional. On the technique in general: A flow cytometer gives signals particle by particle.
Data set [2] concerns HEK293. Put plainly: Induction of cell cycle arrest in human HEK293 cells assessed as accumulation at G1 phase at 35 uM after 48 hrs by propidium iodide staining-based FACS analysis (reference value: 61 +/- 0.9%). It is filed as functional.
The subject of data set [3] is Vero. In words: Cytotoxicity activity against african green monkey Vero assessed as cell survival at 12 uM after 48 hrs by MTT assay. It is filed as cell-based. The conditions noted are these: chlorocebus sabaeus. A general note: Tetrazolium dyes change colour on reduction, which living cells bring about.
The test system of data set [4] is Vero. Put plainly: Anticlonogenic activity against african green monkey Vero cells assessed as inhibition of colony formation of cells at 20 to 100 uM after 48 hrs by crystal violet staining. It is filed as cell-based. The conditions noted are these: chlorocebus sabaeus. The method in brief:
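Clonogenic survival in HEK 293 and Vero cells, 48 h exposure at graded concentrations; % survival plotted; mean ± SD of three independent experiments. Cells grown in DMEM with 10% FBS and 1% antibiotic at 37 °C, 5% CO2; compound diluted from 100 mM DMSO stock into DMEM, added at 60–70% confluence.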

In the next data set the test system is MCF7. In words: Cytotoxicity against human MCF7 cells assessed as cell survival at 15 uM after 48 hrs by MTT assay. It is filed as functional. The conditions noted are these: MCF7, 48 h, read-out: Activity. The method, boiled down:
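MTT survival of MCF 7 breast cancer cells, with MCF 10A as normal comparator; 48 h exposure. MCF 7 in DMEM with 10% FBS; MCF 10A in DMEM/F-12 with 10% FBS plus hydrocortisone, cholera toxin, insulin, EGF and L-glutamine. Mean ± SD of three independent experiments.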

In data set [5] the test system is HEK293. In words: Induction of apoptosis in human HEK293 cells assessed as increase in caspase 3 expression at 15 to 25 uM after 48 hrs by Western blot analysis. It is filed as functional, cell-based. The method, boiled down:
(§1)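 Whole-cell extracts from HEK 293 cells after 48 h at graded concentrations, Western blotted for caspase-3, Bax, Bcl-XL and PARP (cleaved 86 kDa fragment); β-actin as loading control.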
On the technique in general: A western blot detects proteins with antibodies after separation by electrophoresis.

Data set [6] has as its system HEK293. In words: Induction of apoptosis in human HEK293 cells assessed as increase in Bax/Bcl-XL ratio at 15 to 25 uM after 48 hrs by Western blot analysis. It is filed as functional, cell-based. The method in brief:
as §1

The target of data set [7] is T1, DNA topoisomerase 2-alpha (Homo sapiens, UniProt P11388). In words: Inhibition of topoisomerase 2 alpha-mediated DNA relaxation activity in human HEK293 cells assessed as increase in supercoiled DNA at 35 uM […] by agarose gel electrophoresis. It is filed as cell-based.
T1 sequence (P11388 whole entry): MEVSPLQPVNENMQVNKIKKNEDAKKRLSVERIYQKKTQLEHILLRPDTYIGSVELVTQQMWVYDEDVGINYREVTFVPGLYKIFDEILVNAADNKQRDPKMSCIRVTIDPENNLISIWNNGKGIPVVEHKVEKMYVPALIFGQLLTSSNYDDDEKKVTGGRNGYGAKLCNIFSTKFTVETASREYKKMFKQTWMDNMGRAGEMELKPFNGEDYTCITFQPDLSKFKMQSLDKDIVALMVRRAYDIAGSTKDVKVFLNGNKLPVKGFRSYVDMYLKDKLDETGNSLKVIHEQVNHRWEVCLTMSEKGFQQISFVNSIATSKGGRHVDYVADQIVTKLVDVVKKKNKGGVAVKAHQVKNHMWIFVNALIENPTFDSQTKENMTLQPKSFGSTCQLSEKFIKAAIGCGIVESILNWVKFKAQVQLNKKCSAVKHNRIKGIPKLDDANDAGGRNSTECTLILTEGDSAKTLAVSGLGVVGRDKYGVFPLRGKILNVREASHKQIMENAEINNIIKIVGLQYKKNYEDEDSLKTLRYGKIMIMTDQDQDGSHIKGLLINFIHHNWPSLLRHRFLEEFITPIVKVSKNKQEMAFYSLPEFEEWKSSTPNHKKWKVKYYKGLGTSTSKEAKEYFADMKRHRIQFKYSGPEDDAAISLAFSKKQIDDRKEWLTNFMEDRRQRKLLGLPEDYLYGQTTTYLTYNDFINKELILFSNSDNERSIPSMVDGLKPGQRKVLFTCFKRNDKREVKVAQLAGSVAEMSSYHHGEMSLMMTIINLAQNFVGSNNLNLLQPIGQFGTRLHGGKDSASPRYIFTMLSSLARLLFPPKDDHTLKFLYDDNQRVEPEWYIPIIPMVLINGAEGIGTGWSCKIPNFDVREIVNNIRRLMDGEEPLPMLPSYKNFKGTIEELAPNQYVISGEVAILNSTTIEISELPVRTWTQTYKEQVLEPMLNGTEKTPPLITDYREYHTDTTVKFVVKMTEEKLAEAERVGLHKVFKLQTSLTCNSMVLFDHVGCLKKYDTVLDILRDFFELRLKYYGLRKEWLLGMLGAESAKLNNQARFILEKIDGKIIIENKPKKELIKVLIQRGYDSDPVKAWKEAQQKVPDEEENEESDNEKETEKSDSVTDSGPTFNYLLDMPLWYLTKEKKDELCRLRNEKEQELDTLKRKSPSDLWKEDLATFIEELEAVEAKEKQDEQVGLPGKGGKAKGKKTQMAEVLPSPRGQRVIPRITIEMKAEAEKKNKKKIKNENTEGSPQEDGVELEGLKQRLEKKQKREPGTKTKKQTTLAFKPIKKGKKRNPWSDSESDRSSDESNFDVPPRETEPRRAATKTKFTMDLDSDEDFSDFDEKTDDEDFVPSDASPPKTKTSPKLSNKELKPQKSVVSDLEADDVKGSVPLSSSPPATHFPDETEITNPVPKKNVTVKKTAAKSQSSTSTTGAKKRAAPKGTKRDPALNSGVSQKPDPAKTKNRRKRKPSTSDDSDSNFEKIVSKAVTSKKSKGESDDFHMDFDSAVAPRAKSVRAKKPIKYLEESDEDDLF
Data set [8] concerns the target T1, DNA topoisomerase 2-alpha. In words: Inhibition of human topoisomerase 2 alpha-mediated decatenation of kDNA at 100 uM by agarose gel electrophoresis. The method in brief:
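150 ng kDNA with 2–4 units purified human topo II and 100 μM compound in DMSO, buffer 0.5 M Tris-HCl pH 8, NaCl, MgCl2, DTT, BSA with ATP (stock buffer concentrations), 20 μL, 37 °C 30 min. Stopped with SDS, proteinase K 37 °C 15 min; 1% agarose in TAE with 0.5 μg/mL EtBr; bands quantified by densitometry; etoposide 100 μM as reference.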

The subject of data set [9] is HEK293. Put plainly: Induction of cell cycle arrest in human HEK293 cells assessed as accumulation at S phase at 15 uM after 48 hrs by propidium iodide staining-based FACS analysis (reference value: 16.91 +/- 1.0%). It is filed as functional.
Data set [10] has as its target T1, DNA topoisomerase 2-alpha. In words: Inhibition of human topoisomerase 2 alpha-mediated relaxation of pRYG plasmid DNA at 100 uM by agarose gel electrophoresis. The method, boiled down: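 250 ng supercoiled pRYG plasmid, 2–4 units hTopoIIα, 100 μM compound, ATP-containing Tris pH 8 buffer, 20 μL, 37 °C 30 min; SDS/proteinase K stop; 1% agarose in TAE without EtBr, post-stained 0.5 μg/mL EtBr; products quantified densitometrically.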

Data set [11] deals with HEK293. Put plainly: Induction of cell cycle arrest in human HEK293 cells assessed as accumulation at G2/M phase at 35 uM after 48 hrs by propidium iodide staining-based FACS analysis (reference value: 7.5 +/- 1.0%). It is filed as functional.
For data set [12], the system named is HEK293. In words: Induction of apoptosis in human HEK293 cells assessed as apoptotic cells at 15 uM after 48 hrs by propidium iodide staining-based FACS analysis (reference value: 4.88 +/- 0.8%). It is filed as functional.
The test system of data set [13] is HEK293. Put plainly: Cytotoxicity against human HEK293 cells assessed as cell survival at 12 uM after 24 hrs by MTT assay. It is filed as functional, cell-based.
For data set [14], the system named is HEK293. Put plainly: Induction of apoptosis in human HEK293 cells assessed as increase in Bax protein expression at 15 to 25 uM after 48 hrs by Western blot analysis. It is filed as functional, cell-based. The method, boiled down: as §1
The test system of data set [15] is HEK293. Put plainly: Induction of apoptosis in human HEK293 cells assessed as increase in PARP cleavage product at 15 to 25 uM after 48 hrs by Western blot analysis. It is filed as functional, cell-based. The method in brief:
as §1

Data set [16] addresses T1, DNA topoisomerase 2-alpha. In words: Inhibition of topoisomerase 2 alpha-mediated DNA relaxation activity in human HEK293 cells assessed as increase in supercoiled DNA at 5 to 25 uM […] by agarose gel electrophoresis. It is filed as cell-based.
In data set [17] the test system is HEK293. In words: Induction of cell cycle arrest in human HEK293 cells assessed as accumulation at G1 phase at 25 uM after 48 hrs by propidium iodide staining-based FACS analysis (reference value: 61 +/- 0.9%). It is filed as functional.
Data set [18] has as its system HEK293. In words: Cytotoxicity against human HEK293 cells assessed as cell survival at 12 uM after 48 hrs by MTT assay. It is filed as functional. The conditions noted are these: HEK293, 48 h, read-out: Activity. The method in brief: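 MTT survival of HEK 293 and Vero cells after 48 h with compound at graded concentrations. DMEM, 10% FBS, 37 °C, 5% CO2; dilutions in DMEM from 100 mM DMSO stock, added at 60–70% confluence. Mean ± SD of three independent experiments.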

The target in data set [19] is T1, DNA topoisomerase 2-alpha. In words: Inhibition of etoposide poisoning activity against human recombinant DNA topoisomerase 2alpha assessed as enhancement of in relaxation of supercoiled plasmid pBR322 DNA at 200 uM after 30 mins by agarose gel electrophoresis.
Data set [20] has as its system HEK293. Put plainly: Induction of cell cycle arrest in human HEK293 cells assessed as accumulation at S phase at 25 uM after 48 hrs by propidium iodide staining-based FACS analysis (reference value: 16.91 +/- 1.0%). It is filed as functional.

With `CC(C)(C)Nc1c(-c2ccc(C(=O)O)cc2)nc2ccccn12`, the Activity with HEK293 [1] is 9.92%; in the data set on HEK293 [2], 21.52%; with Vero [3] it was “Non-toxic”; in the data set with HEK293 [9] it was 13.92%; in the data set on HEK293 [11], 5.56%; in the data set on HEK293 [12] it was 24.61%. For the same compound, the Activity with HEK293 [17] is listed as 36.64%; in the data set with HEK293 [20] it was 14.16%. The “inhibition (INH)” value with Vero [4] is “Dose-dependent effect”. The viability at 15 µM in the data set on MCF7 amounted to 50%. For the same compound, the result in the data set on HEK293 [5], in the data set on HEK293 [6], in the data set on HEK293 [13], in the data set with HEK293 [14] and with HEK293 [15] was Active. The inhibition result in data set [7], in data set [8], in data set [10] and in data set [16] was “Active” in each case. The viability at 12 µM with HEK293 [18] was greater than 50%. Further, the inhibition result in data set [19] was “inactive”.

Source of the values: ChEMBL document CHEMBL1914308, “N-fused imidazoles as novel anticancer agents that inhibit catalytic activity of topoisomerase IIα and induce apoptosis in G1/S phase” (J Med Chem, 2011).
